In ChEMBL document CHEMBL5678806, “NMS-P937, an orally available, specific small-molecule polo-like kinase 1 inhibitor with antitumor activity in solid and hematologic malignancies” (Mol Cancer Ther, 2012):
The source made the active and inactive calls. The rule behind the calls is not given here.

Experiments:
IGROV-1 = test: Antiproliferative activity against human IGROV-1 cells assessed as inhibition of cell growth incubated for 72 hrs by cell-titer glo assay; type: functional, cell-based; settings: IGROV-1, 72 h
Summary of the method: (§1)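 Cells seeded at 10,000–30,000/cm² (adherent) or 100,000/mL (nonadherent) in medium with 10% fetal calf serum; after 24 h, treated in duplicate with serial dilutions for 72 h. Viable cell number read by CellTiter-Glo luminescence; IC50 from sigmoidal fit; at least two independent experiments.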

U-118-MG = test: Antiproliferative activity against human U-118-MG cells assessed as inhibition of cell growth incubated for 72 hrs by cell-titer glo assay; type: functional, cell-based
[1] = Cmax in male cynomolgus monkey at 5 mg/kg, po by LC-MS analysis; type: ADME, organism-based, Macaca fascicularis; settings: in vivo
A2780 [2] = test: Induction of mitosis in human A2780 cells xenografted in nu/nu mouse assessed as increased Histone H3 phosphorylation on Ser10 at 60 mg/kg, po administered for 2 to 6 hrs by immunohistochemistry analysis; type: functional, organism-based; settings: time 2-6 hrs
K562 = test: Antiproliferative activity against human K562 cells assessed as inhibition of cell growth incubated for 72 hrs by cell-titer glo assay; type: functional, cell-based; settings: K562, 72 h; summary of the method: as §1
CAMA-1 = test: Antiproliferative activity against human CAMA-1 cells assessed as inhibition of cell growth incubated for 72 hrs by cell-titer glo assay; type: functional, cell-based; settings: CAMA-1, 72 h
Summary of the method: (§2)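 Cells seeded 10,000–30,000/cm² (adherent) or 100,000/mL (suspension) in medium with 10% fetal calf serum; after 24 h treated in duplicate with serial dilutions for 72 h. Viable cells read by CellTiter-Glo luminescence; IC50 from sigmoidal fit; at least two independent experiments.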

HCC70 = test: Antiproliferative activity against human HCC70 cells assessed as inhibition of cell growth incubated for 72 hrs by cell-titer glo assay; type: functional, cell-based; settings: HCC70, 72 h; summary of the method: as §1
[3] = biological target: Dual specificity mitogen-activated protein kinase kinase 1 (Homo sapiens) (UniProt Q02750); test: Inhibition of N-terminal GST and C-terminal His6-tagged recombinant full-length human MEK1 expressed in E. coli assessed as residual activity at 0.1 uM relative to control
Sequence of Dual specificity mitogen-activated protein kinase kinase 1 (Homo sapiens) (Q02750 whole entry): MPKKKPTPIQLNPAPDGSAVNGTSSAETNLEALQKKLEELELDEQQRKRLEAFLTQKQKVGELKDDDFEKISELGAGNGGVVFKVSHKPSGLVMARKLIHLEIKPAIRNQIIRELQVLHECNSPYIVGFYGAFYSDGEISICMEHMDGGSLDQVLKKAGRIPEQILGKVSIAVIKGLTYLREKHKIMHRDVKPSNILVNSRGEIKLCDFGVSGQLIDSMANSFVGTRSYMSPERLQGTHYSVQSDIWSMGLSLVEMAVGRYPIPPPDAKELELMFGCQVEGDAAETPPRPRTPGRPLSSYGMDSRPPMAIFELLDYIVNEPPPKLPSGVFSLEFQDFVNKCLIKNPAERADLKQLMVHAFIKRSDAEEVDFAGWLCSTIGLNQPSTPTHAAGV

1A9 = test: Antiproliferative activity against human 1A9 cells assessed as inhibition of cell growth incubated for 72 hrs by cell-titer glo assay; type: functional, cell-based; settings: 1A9, 72 h; summary of the method: as §2
SR = test: Antiproliferative activity against human SR cells assessed as inhibition of cell growth incubated for 72 hrs by cell-titer glo assay; type: functional, cell-based
HCC1806 = test: Antiproliferative activity against human HCC1806 cells assessed as inhibition of cell growth incubated for 72 hrs by cell-titer glo assay; type: functional, cell-based; settings: HCC1806, 72 h; summary of the method: as §1
MDA-MB-435S = test: Antiproliferative activity against human MDA-MB-435S cells assessed as inhibition of cell growth incubated for 72 hrs by cell-titer glo assay; type: functional, cell-based; summary of the method: as §1
Casein kinase 2 = Casein kinase 2 (Homo sapiens, UniProt P67870+P68400+P19784+Q8NEV1); test: Inhibition of CK2 (unknown origin) in presence of [gamma-33P]ATP; type: protein assay
[4] = Antiproliferative activity against human LUDLU-1 cells assessed as inhibition of cell growth incubated for 72 hrs by cell-titer glo assay; type: functional, cell-based; settings: LUDLU-1, 72 h; summary of the method: as §1
SU-DHL-8 = test: Antiproliferative activity against human SU-DHL-8 cells assessed as inhibition of cell growth incubated for 72 hrs by cell-titer glo assay; type: functional, cell-based; settings: SU-DHL-8, 72 h
A2780 [5] = test: In vivo inhibition of PLK1 in human A2780 cells xenografted in nu/nu mouse assessed as increased TCTP phosphorylation on Ser46 at 60 mg/kg, po administered for 6 to 12 hrs hrs by Western blotting analysis; type: functional, organism-based; settings: time lower 6.0 hrs, time upper […]
A2780 [6] = test: Induction of apoptosis in human A2780 cells assessed as PARP cleavage at 0.02 to 0.2 micromol/L incubated for 24 hrs by Western blotting analysis; type: functional, cell-based; settings: dose 0.02-0.2 µmol/L
A2780 [7] = test: Induction of mitosis in human A2780 cells at 0.0001 to 100 uM incubated for upto 24 hrs followed by compound washout by cell titer glow assay; type: functional, cell-based; settings: dose 0.0001-100 µM
[8] = Inhibition of AUR1 (unknown origin) in presence of [gamma-33P]ATP; parameters: species or system Homo sapiens
[9] = Antiproliferative activity against human GM13705 cells assessed as inhibition of cell growth incubated for 72 hrs by cell-titer glo assay; type: functional, cell-based; settings: GM13705, 72 h; summary of the method: as §1
[10] = biological target: cAMP-dependent protein kinase catalytic subunit PRKX (Homo sapiens) (UniProt P51817); test: Inhibition of N-terminal 6His-tagged recombinant full-length human PrKX expressed in baculovirus infected Sf21 cells assessed as residual activity at 1 uM relative to control
Sequence of cAMP-dependent protein kinase catalytic subunit PRKX (Homo sapiens) (P51817 whole entry): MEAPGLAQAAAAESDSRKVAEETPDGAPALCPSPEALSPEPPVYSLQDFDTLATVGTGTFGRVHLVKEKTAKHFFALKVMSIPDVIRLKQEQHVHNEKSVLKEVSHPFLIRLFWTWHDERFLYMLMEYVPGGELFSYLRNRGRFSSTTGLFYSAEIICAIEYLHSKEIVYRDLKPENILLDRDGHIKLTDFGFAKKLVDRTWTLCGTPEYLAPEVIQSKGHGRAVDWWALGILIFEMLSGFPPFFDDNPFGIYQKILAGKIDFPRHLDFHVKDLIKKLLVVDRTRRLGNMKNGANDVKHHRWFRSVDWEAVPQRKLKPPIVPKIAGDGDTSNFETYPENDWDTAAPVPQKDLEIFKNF

Ephrin type-A receptor 2 = Ephrin type-A receptor 2 (Homo sapiens, UniProt P29317); test: Inhibition of EphA2 (unknown origin) in presence of [gamma-33P]ATP
Sequence of Ephrin type-A receptor 2 (P29317 whole entry): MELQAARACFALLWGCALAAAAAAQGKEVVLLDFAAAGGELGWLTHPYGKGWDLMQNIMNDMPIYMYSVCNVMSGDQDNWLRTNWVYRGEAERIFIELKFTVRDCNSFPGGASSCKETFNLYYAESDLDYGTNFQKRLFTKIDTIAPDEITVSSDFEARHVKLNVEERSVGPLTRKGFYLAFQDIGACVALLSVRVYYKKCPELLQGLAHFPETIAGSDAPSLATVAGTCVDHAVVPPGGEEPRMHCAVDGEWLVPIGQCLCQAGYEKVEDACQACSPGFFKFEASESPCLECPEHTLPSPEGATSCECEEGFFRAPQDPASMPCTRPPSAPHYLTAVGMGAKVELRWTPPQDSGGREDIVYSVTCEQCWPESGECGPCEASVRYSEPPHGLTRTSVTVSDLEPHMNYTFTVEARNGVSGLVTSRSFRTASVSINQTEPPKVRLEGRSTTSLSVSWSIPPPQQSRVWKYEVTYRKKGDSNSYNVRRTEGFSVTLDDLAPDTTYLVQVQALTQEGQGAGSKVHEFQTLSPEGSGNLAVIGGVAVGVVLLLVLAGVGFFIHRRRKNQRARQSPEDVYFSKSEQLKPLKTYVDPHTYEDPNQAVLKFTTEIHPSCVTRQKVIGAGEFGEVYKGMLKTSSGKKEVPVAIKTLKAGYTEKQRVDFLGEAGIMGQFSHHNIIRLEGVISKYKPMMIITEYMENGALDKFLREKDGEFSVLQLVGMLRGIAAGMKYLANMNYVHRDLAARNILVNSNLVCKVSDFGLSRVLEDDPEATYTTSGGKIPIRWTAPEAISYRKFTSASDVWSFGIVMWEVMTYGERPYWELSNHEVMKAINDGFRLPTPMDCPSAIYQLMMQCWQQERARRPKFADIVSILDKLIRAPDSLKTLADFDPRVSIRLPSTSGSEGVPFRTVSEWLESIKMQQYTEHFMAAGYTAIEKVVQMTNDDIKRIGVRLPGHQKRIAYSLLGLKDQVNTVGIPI

[11] = biological target: Serine/threonine-protein kinase Nek7 (Homo sapiens) (UniProt Q8TDX7); test: Inhibition of N-terminal His6-tagged recombinant human NEK7 (2 to end residues) expressed in baculovirus infected Sf21 cells assessed as residual activity at 0.1 uM relative to control
Sequence of Serine/threonine-protein kinase Nek7 (Homo sapiens) (Q8TDX7 whole entry, looked up): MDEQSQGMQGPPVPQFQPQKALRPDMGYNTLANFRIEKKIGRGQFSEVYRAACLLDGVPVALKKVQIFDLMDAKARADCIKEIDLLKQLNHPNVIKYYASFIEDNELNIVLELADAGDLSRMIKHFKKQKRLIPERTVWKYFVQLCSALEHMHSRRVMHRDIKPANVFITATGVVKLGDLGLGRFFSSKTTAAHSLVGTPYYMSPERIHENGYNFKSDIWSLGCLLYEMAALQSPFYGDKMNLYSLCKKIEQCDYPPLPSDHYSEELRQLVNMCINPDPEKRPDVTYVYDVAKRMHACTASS

[12] = biological target: Calcium/calmodulin-dependent protein kinase type II subunit delta (Homo sapiens) (UniProt Q13557); test: Inhibition of recombinant full length human CaMKIIdelta assessed as residual activity at 1 uM relative to control
Sequence of Calcium/calmodulin-dependent protein kinase type II subunit delta (Homo sapiens) (Q13557 whole entry): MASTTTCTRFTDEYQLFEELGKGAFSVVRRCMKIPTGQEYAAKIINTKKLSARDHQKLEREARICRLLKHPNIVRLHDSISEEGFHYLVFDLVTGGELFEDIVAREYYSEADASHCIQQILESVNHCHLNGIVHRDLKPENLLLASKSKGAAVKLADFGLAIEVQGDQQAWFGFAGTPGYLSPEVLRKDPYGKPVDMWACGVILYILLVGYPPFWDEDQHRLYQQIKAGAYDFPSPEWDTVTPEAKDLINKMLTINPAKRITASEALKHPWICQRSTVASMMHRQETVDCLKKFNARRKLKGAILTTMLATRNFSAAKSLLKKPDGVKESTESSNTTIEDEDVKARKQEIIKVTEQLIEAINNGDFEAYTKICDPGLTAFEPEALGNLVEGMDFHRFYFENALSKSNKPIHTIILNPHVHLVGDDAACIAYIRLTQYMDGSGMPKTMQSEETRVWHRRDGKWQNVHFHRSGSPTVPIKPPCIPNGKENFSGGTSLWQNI

NALM-6 = test: Antiproliferative activity against human NALM-6 cells assessed as inhibition of cell growth incubated for 72 hrs by cell-titer glo assay; type: functional, cell-based; settings: NALM-6, 72 h
Summary of the method: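 Cells from ATCC or ECACC, kept in supplier-recommended medium with 1% penicillin-streptomycin at 37°C, 5% CO₂. Seeded at 10,000–30,000/cm² (adherent) or 100,000/mL (nonadherent) in medium with 10% fetal calf serum. Dosed after 24 h in duplicate with serial dilutions. Viable cells read by CellTiter-Glo 72 h later. IC50 from sigmoidal fit. At least two independent experiments.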

[13] = biological target: RAF proto-oncogene serine/threonine-protein kinase (Homo sapiens) (UniProt P04049); test: Inhibition of N-terminal GST-tagged recombinant human c-RAF (306 to 648 residues) expressed in Sf9 cells assessed as residual activity at 0.1 uM relative to control
Sequence of RAF proto-oncogene serine/threonine-protein kinase (Homo sapiens) (P04049 whole entry, the tested form may be a part): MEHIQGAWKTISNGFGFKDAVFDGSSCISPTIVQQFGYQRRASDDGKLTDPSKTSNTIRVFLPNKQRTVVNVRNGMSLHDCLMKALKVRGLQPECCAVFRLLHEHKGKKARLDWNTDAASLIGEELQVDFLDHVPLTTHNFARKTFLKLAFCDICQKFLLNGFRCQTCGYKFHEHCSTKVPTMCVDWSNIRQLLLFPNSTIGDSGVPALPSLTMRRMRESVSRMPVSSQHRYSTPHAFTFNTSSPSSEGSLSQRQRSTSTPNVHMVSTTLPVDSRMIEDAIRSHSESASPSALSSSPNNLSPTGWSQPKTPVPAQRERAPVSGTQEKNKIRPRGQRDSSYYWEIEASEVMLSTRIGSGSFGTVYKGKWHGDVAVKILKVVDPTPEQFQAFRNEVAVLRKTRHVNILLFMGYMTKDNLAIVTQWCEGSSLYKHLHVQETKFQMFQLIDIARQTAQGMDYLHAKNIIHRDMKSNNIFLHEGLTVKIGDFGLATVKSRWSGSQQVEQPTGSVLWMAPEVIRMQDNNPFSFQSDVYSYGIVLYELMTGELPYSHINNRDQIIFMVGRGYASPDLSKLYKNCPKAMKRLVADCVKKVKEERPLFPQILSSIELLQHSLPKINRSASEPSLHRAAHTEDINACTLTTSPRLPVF

EVSA-T = test: Antiproliferative activity against human EVSA-T cells assessed as inhibition of cell growth incubated for 72 hrs by cell-titer glo assay; type: functional, cell-based; summary of the method: as §2
[14] = Antiproliferative activity against human COLO 206F cells assessed as inhibition of cell growth incubated for 72 hrs by cell-titer glo assay; type: functional, cell-based; summary of the method: as §2
[15] = biological target: Mitogen-activated protein kinase 14 (Homo sapiens, UniProt Q16539); test: Inhibition of P38alpha (unknown origin) in presence of [gamma-33P]ATP
Sequence of Mitogen-activated protein kinase 14 (Q16539 whole entry): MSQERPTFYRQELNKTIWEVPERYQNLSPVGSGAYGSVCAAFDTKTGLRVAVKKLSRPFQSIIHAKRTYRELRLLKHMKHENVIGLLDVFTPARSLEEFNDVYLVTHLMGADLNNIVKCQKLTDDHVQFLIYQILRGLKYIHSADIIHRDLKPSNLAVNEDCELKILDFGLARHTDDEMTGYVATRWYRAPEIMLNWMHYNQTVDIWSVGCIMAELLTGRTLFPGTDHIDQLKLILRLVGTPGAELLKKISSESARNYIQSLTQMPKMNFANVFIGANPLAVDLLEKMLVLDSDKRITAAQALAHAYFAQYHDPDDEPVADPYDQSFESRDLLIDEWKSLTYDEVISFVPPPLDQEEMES

CCRF-CEM = test: Antiproliferative activity against human CCRF-CEM cells assessed as inhibition of cell growth incubated for 72 hrs by cell-titer glo assay; type: functional, cell-based; summary of the method: as §2
[16] = biological target: Casein kinase I isoform delta (Homo sapiens) (UniProt P48730); test: Inhibition of N-terminal GST-tagged recombinant human CK1delta (1 to 294 residues) expressed in E. coli assessed as residual activity at 1 uM relative to control
Sequence of Casein kinase I isoform delta (Homo sapiens) (P48730 whole entry, looked up, the tested form may be a part, canonical isoform): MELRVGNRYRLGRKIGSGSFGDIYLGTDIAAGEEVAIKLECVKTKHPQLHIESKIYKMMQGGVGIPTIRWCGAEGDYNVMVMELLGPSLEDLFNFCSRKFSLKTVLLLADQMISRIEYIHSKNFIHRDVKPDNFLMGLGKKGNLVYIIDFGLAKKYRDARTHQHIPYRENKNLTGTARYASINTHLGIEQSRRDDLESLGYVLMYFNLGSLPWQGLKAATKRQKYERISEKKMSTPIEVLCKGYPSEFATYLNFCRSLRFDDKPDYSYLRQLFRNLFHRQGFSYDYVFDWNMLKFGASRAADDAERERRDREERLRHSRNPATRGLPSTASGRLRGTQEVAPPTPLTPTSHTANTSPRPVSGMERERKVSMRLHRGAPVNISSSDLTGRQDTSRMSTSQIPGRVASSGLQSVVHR

CN1CCN(c2ccc(OC(F)(F)F)c(Nc3ncc4c(n3)-c3c(c(C(N)=O)nn3CCO)CC4)c2)CC1 [ONVANSERTIB]
IC50 (IGROV-1): 54 nM
IC50 (U-118-MG): 220 nM
Cmax [1]: 1900 nM
Activity (A2780 [2]): Active
IC50 (K562): 87 nM
IC50 (CAMA-1): 350 nM
IC50 (HCC70): 279 nM
Activity [3]: 113%
IC50 (1A9): 62 nM
IC50 (SR): 47 nM
IC50 (HCC1806): 18 nM
IC50 (MDA-MB-435S): 23 nM
IC50 (Casein kinase 2): 0.826 µmol/L
IC50 [4]: 32 nM
IC50 (SU-DHL-8): 31 nM
inhibition (A2780 [5]): inactive
Activity (A2780 [6]): Active
Activity (A2780 [7]): Active
IC50 [8]: > 10 µM
IC50 [9]: 162 nM
Activity [10]: 69%
IC50 (Ephrin type-A receptor 2): > 10 µM
Activity [11]: 123%
Activity [12]: 74%
IC50 (NALM-6): 61 nM
Activity [13]: 93%
IC50 (EVSA-T): 41 nM
IC50 [14]: 93 nM
IC50 [15]: > 10 µM
IC50 (CCRF-CEM): 55 nM
Activity [16]: 73%
